ChEMBL document CHEMBL2321664, “L-Aminoacyl-triazine derivatives are isoform-selective PI3Kβ inhibitors that target non-conserved Asp862 of PI3Kβ” (ACS Med Chem Lett, 2013)

Tests used:
[1] = molecular target: T1, Phosphatidylinositol 4,5-bisphosphate 3-kinase catalytic subunit delta isoform (Homo sapiens, UniProt O00329); assay: Inhibition of PI3K-delta (unknown origin) assessed as decrease in ATP consumption using phosphatidylinositol bisphosphate and 10 uM ATP as substrate measured after 60 mins by luminescence assay
T1 sequence (O00329 whole entry): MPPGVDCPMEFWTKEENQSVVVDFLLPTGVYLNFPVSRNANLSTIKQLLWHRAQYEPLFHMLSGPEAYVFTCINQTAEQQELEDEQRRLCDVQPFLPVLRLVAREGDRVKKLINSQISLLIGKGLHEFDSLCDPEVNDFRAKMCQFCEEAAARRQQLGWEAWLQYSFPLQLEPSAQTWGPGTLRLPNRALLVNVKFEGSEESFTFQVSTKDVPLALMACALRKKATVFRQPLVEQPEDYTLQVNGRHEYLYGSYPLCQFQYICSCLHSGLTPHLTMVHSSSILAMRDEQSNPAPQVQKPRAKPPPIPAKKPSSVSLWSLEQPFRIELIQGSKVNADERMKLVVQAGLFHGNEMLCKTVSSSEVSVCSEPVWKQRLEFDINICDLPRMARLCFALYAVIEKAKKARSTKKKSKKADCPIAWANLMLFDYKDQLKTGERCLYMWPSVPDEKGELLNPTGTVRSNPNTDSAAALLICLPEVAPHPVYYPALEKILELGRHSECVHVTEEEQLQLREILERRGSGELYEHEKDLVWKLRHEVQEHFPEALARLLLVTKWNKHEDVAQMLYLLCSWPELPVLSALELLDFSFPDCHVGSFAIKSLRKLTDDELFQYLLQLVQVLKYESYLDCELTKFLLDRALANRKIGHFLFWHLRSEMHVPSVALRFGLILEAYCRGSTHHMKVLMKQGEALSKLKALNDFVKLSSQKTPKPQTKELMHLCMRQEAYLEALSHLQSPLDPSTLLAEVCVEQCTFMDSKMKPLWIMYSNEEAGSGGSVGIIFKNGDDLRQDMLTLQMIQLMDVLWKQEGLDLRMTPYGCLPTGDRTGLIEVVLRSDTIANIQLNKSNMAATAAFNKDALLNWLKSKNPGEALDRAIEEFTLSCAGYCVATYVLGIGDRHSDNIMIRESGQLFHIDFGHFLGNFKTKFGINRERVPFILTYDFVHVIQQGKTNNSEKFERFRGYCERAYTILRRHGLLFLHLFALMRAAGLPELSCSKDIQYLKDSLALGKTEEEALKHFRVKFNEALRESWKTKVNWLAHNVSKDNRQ

[2] = molecular target: Phosphatidylinositol 4,5-bisphosphate 3-kinase catalytic subunit gamma isoform (Homo sapiens, UniProt P48736); assay: Inhibition of PI3K-gamma (unknown origin) assessed as decrease in ATP consumption using phosphatidylinositol bisphosphate and 10 uM ATP as substrate measured after 60 mins by luminescence assay
[3] = molecular target: T2, Phosphatidylinositol 4,5-bisphosphate 3-kinase catalytic subunit beta isoform (Homo sapiens, UniProt P42338); assay: Inhibition of PI3K-beta (unknown origin) assessed as decrease in ATP consumption using phosphatidylinositol bisphosphate and 10 uM ATP as substrate measured after 60 mins by luminescence assay
[4] = molecular target: Phosphatidylinositol 4,5-bisphosphate 3-kinase catalytic subunit alpha isoform (Homo sapiens, UniProt P42336); assay: Inhibition of PI3K-alpha (unknown origin) assessed as decrease in ATP consumption using phosphatidylinositol bisphosphate and 10 uM ATP as substrate measured after 60 mins by luminescence assay
[5] = molecular target: Phosphatidylinositol 4,5-bisphosphate 3-kinase catalytic subunit beta isoform (Homo sapiens, UniProt P42338, D862Q); assay: Inhibition of recombinant PI3K-beta D862Q mutant (unknown origin) expressed in baculovirus infected Sf21 cells assessed as decrease in ATP consumption using phosphatidylinositol bisphosphate and 100 uM ATP as substrate measured after 60 mins by luminescence assay
In short: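 Kinase-Glo luminescent read-out of kinase activity with 100 μM ATP. Run alongside the wild-type PI3Kβ enzyme and the wild-type and reciprocal-mutant PI3Kα enzymes. IC50 values are means of at least two duplicate experiments.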

[6] = molecular target: T2, Phosphatidylinositol 4,5-bisphosphate 3-kinase catalytic subunit beta isoform; assay: Inhibition of wild type PI3K-beta (unknown origin) assessed as decrease in ATP consumption using phosphatidylinositol bisphosphate and 100 uM ATP as substrate measured after 60 mins by luminescence assay
In short: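 Kinase-Glo read-out with 100 μM ATP, run alongside the D862Q mutant and the wild-type and reciprocal-mutant PI3Kα forms. IC50 is the mean of at least two duplicate experiments.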

[7] = molecular target: RAC-alpha serine/threonine-protein kinase (Homo sapiens, UniProt P31749); assay: Inhibition of IGF-1 induced Akt phosphorylation in PTEN-deficient human MDA-MB-468 cells pretreated for 2 hrs before IGF1 induction measured after 15 mins by Western blot analysis; type: cell-based
Sequence of RAC-alpha serine/threonine-protein kinase (P31749 whole entry): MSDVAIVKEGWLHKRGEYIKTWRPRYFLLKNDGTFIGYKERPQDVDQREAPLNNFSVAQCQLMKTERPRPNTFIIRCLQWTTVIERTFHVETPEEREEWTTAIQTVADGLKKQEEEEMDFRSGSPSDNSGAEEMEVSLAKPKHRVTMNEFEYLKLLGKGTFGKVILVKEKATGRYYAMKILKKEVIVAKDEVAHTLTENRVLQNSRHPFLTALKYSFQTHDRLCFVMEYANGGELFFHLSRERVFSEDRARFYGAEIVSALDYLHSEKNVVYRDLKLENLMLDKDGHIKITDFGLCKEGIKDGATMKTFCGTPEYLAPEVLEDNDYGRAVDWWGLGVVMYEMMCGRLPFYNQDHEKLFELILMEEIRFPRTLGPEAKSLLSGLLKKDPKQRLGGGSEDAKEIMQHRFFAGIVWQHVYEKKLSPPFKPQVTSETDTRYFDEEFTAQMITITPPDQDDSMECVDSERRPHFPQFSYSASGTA

Sequence of Phosphatidylinositol 4,5-bisphosphate 3-kinase catalytic subunit gamma isoform (P48736 whole entry, canonical isoform): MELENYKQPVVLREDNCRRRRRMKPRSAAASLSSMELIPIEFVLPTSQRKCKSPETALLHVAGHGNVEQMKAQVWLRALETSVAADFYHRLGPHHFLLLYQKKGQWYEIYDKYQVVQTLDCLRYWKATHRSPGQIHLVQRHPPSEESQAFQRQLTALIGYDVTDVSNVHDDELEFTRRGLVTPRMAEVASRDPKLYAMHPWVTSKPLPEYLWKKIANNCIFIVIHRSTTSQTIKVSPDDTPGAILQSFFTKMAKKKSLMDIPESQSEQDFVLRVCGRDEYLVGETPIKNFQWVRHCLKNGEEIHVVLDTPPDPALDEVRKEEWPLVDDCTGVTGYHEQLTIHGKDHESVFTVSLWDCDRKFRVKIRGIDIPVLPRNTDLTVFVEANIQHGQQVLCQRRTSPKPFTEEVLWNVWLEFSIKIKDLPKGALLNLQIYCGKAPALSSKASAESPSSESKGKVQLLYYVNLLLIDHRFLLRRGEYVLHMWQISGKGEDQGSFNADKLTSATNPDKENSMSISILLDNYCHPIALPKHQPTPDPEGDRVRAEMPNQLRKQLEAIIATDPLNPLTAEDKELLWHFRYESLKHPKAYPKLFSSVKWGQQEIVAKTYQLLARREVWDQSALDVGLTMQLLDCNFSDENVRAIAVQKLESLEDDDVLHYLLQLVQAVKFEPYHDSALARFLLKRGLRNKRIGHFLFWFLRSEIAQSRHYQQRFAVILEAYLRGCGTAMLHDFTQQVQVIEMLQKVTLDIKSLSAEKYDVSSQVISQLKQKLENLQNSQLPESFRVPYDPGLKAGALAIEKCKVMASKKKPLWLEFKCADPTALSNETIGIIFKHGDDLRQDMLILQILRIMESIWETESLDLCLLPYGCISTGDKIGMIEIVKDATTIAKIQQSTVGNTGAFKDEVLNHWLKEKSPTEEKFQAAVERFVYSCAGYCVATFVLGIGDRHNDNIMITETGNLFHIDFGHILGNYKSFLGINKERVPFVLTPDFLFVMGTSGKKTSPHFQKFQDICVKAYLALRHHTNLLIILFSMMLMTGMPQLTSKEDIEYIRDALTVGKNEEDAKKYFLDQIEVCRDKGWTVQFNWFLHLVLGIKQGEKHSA
Sequence of Phosphatidylinositol 4,5-bisphosphate 3-kinase catalytic subunit beta isoform (Homo sapiens, UniProt P42338, D862Q) (P42338 whole entry D862Q, canonical isoform): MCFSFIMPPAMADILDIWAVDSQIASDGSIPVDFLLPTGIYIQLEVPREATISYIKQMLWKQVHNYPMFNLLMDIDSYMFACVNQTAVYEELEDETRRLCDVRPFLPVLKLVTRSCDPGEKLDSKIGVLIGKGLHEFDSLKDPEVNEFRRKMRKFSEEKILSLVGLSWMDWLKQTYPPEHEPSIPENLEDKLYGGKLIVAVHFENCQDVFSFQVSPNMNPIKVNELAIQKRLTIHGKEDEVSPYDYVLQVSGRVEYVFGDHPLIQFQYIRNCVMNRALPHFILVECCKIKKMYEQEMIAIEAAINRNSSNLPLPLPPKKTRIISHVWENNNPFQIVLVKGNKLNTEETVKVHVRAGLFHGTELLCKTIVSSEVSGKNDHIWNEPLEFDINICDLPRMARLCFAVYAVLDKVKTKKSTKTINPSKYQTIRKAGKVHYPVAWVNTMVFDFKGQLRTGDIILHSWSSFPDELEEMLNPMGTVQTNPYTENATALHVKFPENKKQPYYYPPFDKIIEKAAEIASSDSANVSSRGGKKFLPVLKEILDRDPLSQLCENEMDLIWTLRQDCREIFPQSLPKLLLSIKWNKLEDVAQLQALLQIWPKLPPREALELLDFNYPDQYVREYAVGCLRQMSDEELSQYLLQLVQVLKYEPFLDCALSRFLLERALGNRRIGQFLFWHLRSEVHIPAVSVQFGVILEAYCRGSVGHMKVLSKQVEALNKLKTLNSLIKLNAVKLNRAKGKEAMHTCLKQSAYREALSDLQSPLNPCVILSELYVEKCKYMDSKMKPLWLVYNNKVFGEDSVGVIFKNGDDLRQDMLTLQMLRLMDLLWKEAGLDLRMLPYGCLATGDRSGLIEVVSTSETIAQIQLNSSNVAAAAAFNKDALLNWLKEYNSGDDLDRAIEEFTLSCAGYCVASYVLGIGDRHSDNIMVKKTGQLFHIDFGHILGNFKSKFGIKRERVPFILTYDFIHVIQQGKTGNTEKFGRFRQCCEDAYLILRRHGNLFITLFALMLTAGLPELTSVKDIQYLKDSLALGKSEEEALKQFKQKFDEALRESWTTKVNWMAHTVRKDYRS
T2 sequence (P42338 whole entry, canonical isoform): as the sequence (P42338 whole entry D862Q, canonical isoform) above, with Q862D counted along it
Sequence of Phosphatidylinositol 4,5-bisphosphate 3-kinase catalytic subunit alpha isoform (P42336 whole entry, canonical isoform): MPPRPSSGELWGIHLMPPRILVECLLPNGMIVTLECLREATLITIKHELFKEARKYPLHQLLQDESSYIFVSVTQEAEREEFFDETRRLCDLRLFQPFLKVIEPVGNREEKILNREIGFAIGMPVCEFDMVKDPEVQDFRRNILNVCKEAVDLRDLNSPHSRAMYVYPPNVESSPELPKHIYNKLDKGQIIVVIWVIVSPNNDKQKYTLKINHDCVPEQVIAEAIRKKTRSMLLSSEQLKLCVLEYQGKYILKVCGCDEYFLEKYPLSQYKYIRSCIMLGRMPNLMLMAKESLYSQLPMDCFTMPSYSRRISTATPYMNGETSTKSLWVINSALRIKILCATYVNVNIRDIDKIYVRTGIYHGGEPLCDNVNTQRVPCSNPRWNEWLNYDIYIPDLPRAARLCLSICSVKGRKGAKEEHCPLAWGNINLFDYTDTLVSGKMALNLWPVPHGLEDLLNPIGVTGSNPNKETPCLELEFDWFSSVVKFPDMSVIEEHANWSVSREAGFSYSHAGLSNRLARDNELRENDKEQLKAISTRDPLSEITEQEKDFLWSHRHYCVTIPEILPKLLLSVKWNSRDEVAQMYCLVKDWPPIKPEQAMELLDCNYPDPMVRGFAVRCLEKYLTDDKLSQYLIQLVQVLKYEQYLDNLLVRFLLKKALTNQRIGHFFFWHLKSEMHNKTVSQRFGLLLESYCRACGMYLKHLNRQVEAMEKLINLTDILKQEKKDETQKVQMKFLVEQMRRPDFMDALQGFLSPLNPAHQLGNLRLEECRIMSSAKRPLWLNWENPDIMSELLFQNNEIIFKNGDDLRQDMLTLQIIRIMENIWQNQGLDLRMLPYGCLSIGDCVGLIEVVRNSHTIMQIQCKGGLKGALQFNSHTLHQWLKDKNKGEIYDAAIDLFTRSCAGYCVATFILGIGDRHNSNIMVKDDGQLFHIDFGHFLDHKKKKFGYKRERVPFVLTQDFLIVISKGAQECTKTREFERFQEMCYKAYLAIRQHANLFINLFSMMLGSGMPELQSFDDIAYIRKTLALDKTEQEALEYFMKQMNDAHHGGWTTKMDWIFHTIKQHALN

Compound | IC50 [1] [µM] | IC50 [2] [µM] | IC50 [3] [µM] | IC50 [4] [µM] | IC50 [5] [µM] | IC50 [6] [µM] | IC50 [7] [µM] | inhibition [7]
N[C@@H](Cc1ccc(O)cc1)C(=O)N1CCN(c2nc(N3CCOCC3)nc(-n3c(C(F)F)nc4ccccc43)n2)CC1 | 1.2 | > 10 | 0.22 | 3.3 | – | – | – | –
N[C@H](Cc1ccccc1)C(=O)N1CCN(c2nc(N3CCOCC3)nc(-n3c(C(F)F)nc4ccccc43)n2)CC1 | 3.6 | > 10 | > 10 | – | – | – | – | –
O=C([C@@H]1CCCN1)N1CCN(c2nc(N3CCOCC3)nc(-n3c(C(F)F)nc4ccccc43)n2)CC1 | 0.39 | > 10 | 0.026 | 2.2 | – | – | – | –
NCCC(=O)N1CCN(c2nc(N3CCOCC3)nc(-n3c(C(F)F)nc4ccccc43)n2)CC1 | 0.058 | 3.9 | 0.098 | 0.72 | – | – | – | –
C[C@H](N)C(=O)N1CCN(c2nc(N3CCOCC3)nc(-n3c(C(F)F)nc4ccccc43)n2)CC1 | 0.49 | – | 0.031 | – | 0.89 | 0.062 | – | –
CC[C@H](C)[C@H](N)C(=O)N1CCN(c2nc(N3CCOCC3)nc(-n3c(C(F)F)nc4ccccc43)n2)CC1 | 1 | > 10 | 0.067 | – | 1.4 | 0.14 | – | –
CC(=O)NCC(=O)N1CCN(c2nc(N3CCOCC3)nc(-n3c(C(F)F)nc4ccccc43)n2)CC1 | 0.026 | 0.38 | 0.054 | 0.042 | – | – | – | –
CN(C)CC(=O)N1CCN(c2nc(N3CCOCC3)nc(-n3c(C(F)F)nc4ccccc43)n2)CC1 | 0.33 | > 10 | 2.4 | 1.6 | – | – | – | –
N[C@@H](Cc1ccccc1)C(=O)N1CCN(c2nc(N3CCOCC3)nc(-n3c(C(F)F)nc4ccccc43)n2)CC1 | 2.2 | – | 0.063 | – | 6 | 0.074 | < 0.01 | Dose-dependent effect
NCCCC[C@H](N)C(=O)N1CCN(c2nc(N3CCOCC3)nc(-n3c(C(F)F)nc4ccccc43)n2)CC1 | 0.67 | > 10 | 0.05 | 2.3 | – | – | – | –
NCC(=O)N1CCN(c2nc(N3CCOCC3)nc(-n3c(C(F)F)nc4ccccc43)n2)CC1 | 0.11 | 9.9 | 0.035 | 1.5 | – | – | – | –
CN[C@@H](C)C(=O)N1CCN(c2nc(N3CCOCC3)nc(-n3c(C(F)F)nc4ccccc43)n2)CC1 | 0.29 | 8 | 0.26 | 1.5 | – | – | – | –
C[C@@H](N)C(=O)N1CCN(c2nc(N3CCOCC3)nc(-n3c(C(F)F)nc4ccccc43)n2)CC1 | 0.07 | 2 | 1 | – | – | – | – | –
